# Key:
# PC-3 [1] = assay: Antitumor activity against human PC3 cells assessed as growth inhibition at 10 uM after 24 hrs by relative to control; assay type: functional; details: PC-3, 24 h
# Procedure, shortened: (§1)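 MTT growth-inhibition screen: 2.0×10^4 cells per well incubated with test compound for 24 h at 37 °C under 5% CO2. MTT then added, supernatant discarded and DMSO added. Absorbance read at 595 nm. Three separate experiments, each run in triplicate.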
# BGC-823 [2] = assay: Antitumor activity against human BGC823 cells assessed as growth inhibition at 10 uM after 24 hrs by relative to control; assay type: functional; details: BGC-823, 24 h; procedure, shortened: as §1
# Bcap37 = assay: Antitumor activity against human Bcap37 cells assessed as growth inhibition at 10 uM after 24 hrs by relative to control; assay type: functional; details: Bcap37, 24 h; procedure, shortened: as §1
# PC-3 [3] = assay: Cytotoxicity against human PC3 cells at 5 uM after 72 hrs by relative to control; assay type: functional; details: PC-3, 72 h
# Procedure, shortened: (§2)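 Cells grown in RPMI 1640 with 10% FBS and plated at 2×10^3 cells/well. Compounds were taken up in DMSO, diluted in medium and given at 1-100 µM for 72 h. Controls received 0.1% DMSO. MTT was read 4 h later as formazan absorbance at 595 nm. % cytotoxicity was blank-corrected against control, IC50 taken at 50% cell survival. Three experiments, each in triplicate.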
# PC-3 [4] = assay: Cytotoxicity against human PC3 cells at 10 uM after 72 hrs by relative to control; assay type: functional; details: PC-3, 72 h; procedure, shortened: as §2
# PC-3 [5] = assay: Cytotoxicity against human PC3 cells after 72 hrs by MTT assay; assay type: functional, cell-based; details: PC-3, 72 h; procedure, shortened: as §2
# PC-3 [6] = assay: Cytotoxicity against human PC3 cells at 1 uM after 72 hrs by relative to control; assay type: functional; details: PC-3, 72 h; procedure, shortened: as §2
# PC-3 [7] = assay: Cytotoxicity against human PC3 cells at 20 uM after 72 hrs by relative to control; assay type: functional; details: PC-3, 72 h; procedure, shortened: as §2
# BGC-823 [8] = assay: Cytotoxicity against human BGC823 cells at 20 uM after 72 hrs by relative to control; assay type: functional; details: BGC-823, 72 h; procedure, shortened: as §2
# BGC-823 [9] = assay: Cytotoxicity against human BGC823 cells at 10 uM after 72 hrs by relative to control; assay type: functional; details: BGC-823, 72 h; procedure, shortened: as §2
# BGC-823 [10] = assay: Cytotoxicity against human BGC823 cells at 5 uM after 72 hrs by relative to control; assay type: functional; details: BGC-823, 72 h; procedure, shortened: as §2
# BGC-823 [11] = assay: Cytotoxicity against human BGC823 cells after 72 hrs by MTT assay; assay type: functional, cell-based; details: BGC-823, 72 h; procedure, shortened: as §2
# BGC-823 [12] = assay: Cytotoxicity against human BGC823 cells at 1 uM after 72 hrs by relative to control; assay type: functional; details: BGC-823, 72 h; procedure, shortened: as §2
SMILES,inhibition at 10 µM (PC-3 [1]) [%],inhibition at 10 µM (BGC-823 [2]) [%],inhibition at 10 µM (Bcap37) [%],other results
CCCCOP(=O)(OCCCC)C(NC(=S)N[C@H](Cc1ccccc1)C(=O)NCc1ccccc1F)c1ccccc1 (stereo partly drawn),18,30.1,34,–
CC(C)OP(=O)(OC(C)C)C(NC(=S)N[C@H](Cc1ccccc1)C(=O)NCc1ccccc1F)c1ccccc1 (stereo partly drawn),14.3,51.6,27.8,–
CC(C)OP(=O)(OC(C)C)C(NC(=S)N[C@@H](Cc1ccccc1)C(=O)NCc1ccccc1F)c1ccccc1 (stereo partly drawn),26.8,47.9,44.4,–
COc1cccc2c1C(=O)c1c(O)c3c(c(O)c1C2=O)C[C@@](O)(C(=O)CO)C[C@@H]3O[C@H]1C[C@H](N)[C@H](O)[C@H](C)O1 [DOXORUBICIN],–,93.8,–,inhibition at 5 µM (PC-3 [3]): 89.4%; inhibition at 10 µM (PC-3 [4]): 98%; IC50 (PC-3 [5]): 3.3 µM; inhibition at 1 µM (PC-3 [6]): 36.4%; inhibition at 20 µM (PC-3 [7]): 100%
CCCCOP(=O)(OCCCC)C(NC(=S)N[C@@H](Cc1ccccc1)C(=O)NCc1ccccc1F)c1ccccc1 (stereo partly drawn),22.5,30.1,32.1,–
CCOP(=O)(OCC)C(NC(=S)N[C@@H](Cc1ccccc1)C(=O)NCc1ccc(F)cc1)c1ccccc1 (stereo partly drawn),27.9,22.9,26.1,–
CCCOP(=O)(OCCC)C(NC(=S)N[C@H](Cc1ccccc1)C(=O)NCc1ccccc1)c1ccccc1 (stereo partly drawn),30.8,24.4,49.1,–
CCCOP(=O)(OCCC)C(NC(=S)N[C@@H](Cc1ccccc1)C(=O)NCc1ccc(F)cc1)c1ccccc1 (stereo partly drawn),56.7,21,24,inhibition at 5 µM (PC-3 [3]): 19.8%; inhibition at 10 µM (PC-3 [4]): 28%; IC50 (PC-3 [5]): 22.1 µM; inhibition at 1 µM (PC-3 [6]): 18.1%; inhibition at 20 µM (PC-3 [7]): 51.2%
CC(C)OP(=O)(OC(C)C)C(NC(=S)N[C@H](Cc1ccccc1)C(=O)NCc1ccccc1)c1ccccc1 (stereo partly drawn),30.5,29,22.9,–
CCCCOP(=O)(OCCCC)C(NC(=S)N[C@H](Cc1ccccc1)C(=O)NCc1ccc(F)cc1)c1ccccc1 (stereo partly drawn),33.6,33.2,35.8,–
CCOP(=O)(OCC)C(NC(=S)N[C@@H](Cc1ccccc1)C(=O)NCc1ccccc1F)c1ccccc1 (stereo partly drawn),19.3,30.1,25.9,–
CCCCOP(=O)(OCCCC)C(NC(=S)N[C@@H](Cc1ccccc1)C(=O)NCc1ccccc1)c1ccccc1 (stereo partly drawn),22.8,21.1,34.5,–
CCCOP(=O)(OCCC)C(NC(=S)N[C@@H](Cc1ccccc1)C(=O)NCc1ccccc1F)c1ccccc1 (stereo partly drawn),18.1,11.1,44.7,–
CCCCOP(=O)(OCCCC)C(NC(=S)N[C@H](Cc1ccccc1)C(=O)NCc1ccccc1)c1ccccc1 (stereo partly drawn),21.7,22.7,46.6,–
CCOP(=O)(OCC)C(NC(=S)N[C@H](Cc1ccccc1)C(=O)NCc1ccccc1)c1ccccc1 (stereo partly drawn),56.9,55.7,52.3,inhibition at 5 µM (PC-3 [3]): 21.2%; inhibition at 10 µM (PC-3 [4]): 56.9%; IC50 (PC-3 [5]): 11.2 µM; inhibition at 1 µM (PC-3 [6]): 10.4%; inhibition at 20 µM (PC-3 [7]): 73.8%
CCOP(=O)(OCC)C(NC(=S)N[C@H](Cc1ccccc1)C(=O)NCc1ccc(F)cc1)c1ccccc1 (stereo partly drawn),32.4,44.5,34,–
CCCOP(=O)(OCCC)C(NC(=S)N[C@@H](Cc1ccccc1)C(=O)NCc1ccccc1)c1ccccc1 (stereo partly drawn),33.5,35.7,35.4,–
CC(C)OP(=O)(OC(C)C)C(NC(=S)N[C@@H](Cc1ccccc1)C(=O)NCc1ccc(F)cc1)c1ccccc1 (stereo partly drawn),58.6,89.1,53.1,inhibition at 5 µM (PC-3 [3]): 17.3%; inhibition at 20 µM (BGC-823 [8]): 100%; inhibition at 10 µM (BGC-823 [9]): 89.1%; inhibition at 10 µM (PC-3 [4]): 31.4%; IC50 (PC-3 [5]): 17.2 µM; inhibition at 1 µM (PC-3 [6]): 15.8%; inhibition at 5 µM (BGC-823 [10]): 70.1%; IC50 (BGC-823 [11]): 4.7 µM; inhibition at 20 µM (PC-3 [7]): 66.7%; inhibition at 1 µM (BGC-823 [12]): 30.6%
CCCOP(=O)(OCCC)C(NC(=S)N[C@H](Cc1ccccc1)C(=O)NCc1ccc(F)cc1)c1ccccc1 (stereo partly drawn),30.6,53.9,12.6,–
CCCOP(=O)(OCCC)C(NC(=S)N[C@H](Cc1ccccc1)C(=O)NCc1ccccc1F)c1ccccc1 (stereo partly drawn),30.6,11.1,17.2,–
CC(C)OP(=O)(OC(C)C)C(NC(=S)N[C@@H](Cc1ccccc1)C(=O)NCc1ccccc1)c1ccccc1 (stereo partly drawn),50.1,27.9,24.4,inhibition at 5 µM (PC-3 [3]): 12.8%; inhibition at 10 µM (PC-3 [4]): 21.8%; IC50 (PC-3 [5]): 19.5 µM; inhibition at 1 µM (PC-3 [6]): 2.7%; inhibition at 20 µM (PC-3 [7]): 50.1%
CCOP(=O)(OCC)C(NC(=S)N[C@H](Cc1ccccc1)C(=O)NCc1ccccc1F)c1ccccc1 (stereo partly drawn),73.1,30.1,70.2,inhibition at 5 µM (PC-3 [3]): 45.6%; inhibition at 10 µM (PC-3 [4]): 73.1%; IC50 (PC-3 [5]): 6.7 µM; inhibition at 1 µM (PC-3 [6]): 4.9%; inhibition at 20 µM (PC-3 [7]): 97.2%
CC(C)OP(=O)(OC(C)C)C(NC(=S)N[C@H](Cc1ccccc1)C(=O)NCc1ccc(F)cc1)c1ccccc1 (stereo partly drawn),34.8,20.8,27,–
CCCCOP(=O)(OCCCC)C(NC(=S)N[C@@H](Cc1ccccc1)C(=O)NCc1ccc(F)cc1)c1ccccc1 (stereo partly drawn),19.7,26.1,48.4,–
CCOP(=O)(OCC)C(NC(=S)N[C@@H](Cc1ccccc1)C(=O)NCc1ccccc1)c1ccccc1 (stereo partly drawn),20.1,18.3,16.9,–

# Source: ChEMBL document CHEMBL1275305, “Synthesis and in vitro study of pseudo-peptide thioureas containing α-aminophosphonate moiety as potential antitumor agents” (Eur J Med Chem, 2010)
